Measured values: ChEMBL document CHEMBL4265926, “Synthesis and antibacterial activity evaluation of novel biaryloxazolidinone analogues containing a hydrazone moiety as promising antibacterial agents” (Eur J Med Chem, 2018)
Converted amounts (≈) assume the structure as drawn.

What was measured:
Enterococcus faecium [1] = assay: Antibacterial activity against vancomycin-resistant Enterococcus faecium by broth liquid microdilution method; assay type: functional
Procedure, shortened: (§1)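 Isolates were identified on an automated MicroScan WalkAway 96 system. Susceptibility was tested by broth microdilution following CLSI guidelines. MIC was taken as the lowest concentration giving complete inhibition of bacterial growth. S. aureus ATCC 29213 served as the control strain.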

Staphylococcus aureus [2] = assay: Antibacterial activity against Staphylococcus aureus ATCC 29213 by broth liquid microdilution method; assay type: functional; procedure, shortened: as §1
Staphylococcus aureus [3] = assay: Antibacterial activity against methicillin-resistant Staphylococcus aureus by broth liquid microdilution method; assay type: functional; procedure, shortened: as §1
Enterococcus faecalis [4] = assay: Antibacterial activity against linezolid-resistant Enterococcus faecalis by broth liquid microdilution method; assay type: functional; procedure, shortened: as §1
Staphylococcus aureus [5] = assay: Antibacterial activity against methicillin-sensitive Staphylococcus aureus by broth liquid microdilution method; assay type: functional; procedure, shortened: as §1
Enterococcus faecium [6] = assay: Antibacterial activity against vancomycin-resistant Enterococcus faecium clinical isolates by broth liquid microdilution method; assay type: functional; procedure, shortened: as §1
Staphylococcus aureus [7] = assay: Potency index, ratio of linezolid MIC to test compound MIC for Staphylococcus aureus ATCC 29213; assay type: functional
Procedure, shortened: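 MIC by broth microdilution per CLSI guidelines, taken as the lowest concentration giving complete growth inhibition; isolates identified on MicroScan WalkAway 96; S. aureus ATCC29213 used as control strain. Index expressed as linezolid MIC divided by test compound MIC.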

Enterococcus faecalis [8] = assay: Antibacterial activity against linezolid-resistant Enterococcus faecalis clinical isolates by broth liquid microdilution method; assay type: functional; procedure, shortened: as §1
Staphylococcus aureus [9] = assay: Potency index, ratio of linezolid MIC to test compound MIC for methicillin-sensitive Staphylococcus aureus; assay type: functional
Staphylococcus aureus [10] = assay: Antibacterial activity against methicillin-resistant Staphylococcus aureus clinical isolates by broth liquid microdilution method; assay type: functional; procedure, shortened: as §1
[11] = target: T1, MAO-A (amine oxidase [flavin-containing] A) (Homo sapiens, UniProt P21397); assay: Inhibition of recombinant human MAOA expressed in baculovirus infected Sf9 insect cells at 30 uM using luciferin derived substrate pretreated for 15 mins followed by substrate addition and measured after 60 mins by luminescence assay relative to control; settings: probe luciferin derived substrate
T1 sequence (P21397 whole entry): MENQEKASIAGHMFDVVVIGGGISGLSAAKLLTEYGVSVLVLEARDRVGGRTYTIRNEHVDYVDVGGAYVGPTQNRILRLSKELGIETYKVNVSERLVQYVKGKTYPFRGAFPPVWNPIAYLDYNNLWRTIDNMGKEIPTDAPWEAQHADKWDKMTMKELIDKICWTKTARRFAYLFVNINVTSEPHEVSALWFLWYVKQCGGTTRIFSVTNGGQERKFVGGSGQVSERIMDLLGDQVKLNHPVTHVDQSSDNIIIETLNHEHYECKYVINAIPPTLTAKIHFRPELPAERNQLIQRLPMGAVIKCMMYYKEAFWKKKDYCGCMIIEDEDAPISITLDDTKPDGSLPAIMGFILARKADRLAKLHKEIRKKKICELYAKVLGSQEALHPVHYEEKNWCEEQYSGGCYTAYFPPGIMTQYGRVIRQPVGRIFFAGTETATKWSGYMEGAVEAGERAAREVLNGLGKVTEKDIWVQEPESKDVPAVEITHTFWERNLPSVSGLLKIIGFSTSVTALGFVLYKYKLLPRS
Procedure, shortened: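 Human recombinant MAO-A with MAO-Glo luminescent kit. Compounds in DMSO (final 1% DMSO) preincubated with enzyme 15 min at room temperature, then luciferin derivative substrate added and reacted 60 min at room temperature. Luciferase detection reagent added for 20 min before luminescence read. Buffer replacing enzyme served as 100% inhibition control and DMSO as no-inhibition control; percent inhibition calculated against both.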

Staphylococcus aureus [12] = assay: Antibacterial activity against methicillin-sensitive Staphylococcus aureus clinical isolates by broth liquid microdilution method; assay type: functional; procedure, shortened: as §1

| Compound | MIC (Enterococcus faecium [1]) [µg/mL] | MIC (Staphylococcus aureus [2]) [µg/mL] | MIC (Staphylococcus aureus [3]) [µg/mL] | MIC (Enterococcus faecalis [4]) [µg/mL] | MIC (Staphylococcus aureus [5]) [µg/mL] | MIC (Enterococcus faecium [6]) [µg/mL] | MIC50 (Enterococcus faecium [6]) [µg/mL] | MIC90 (Enterococcus faecium [6]) [µg/mL] | Ratio (Staphylococcus aureus [7]) | MIC (Enterococcus faecalis [8]) [µg/mL] | MIC50 (Enterococcus faecalis [8]) [µg/mL] | MIC90 (Enterococcus faecalis [8]) [µg/mL] | Ratio (Staphylococcus aureus [9]) | MIC50 (Staphylococcus aureus [10]) [µg/mL] | MIC90 (Staphylococcus aureus [10]) [µg/mL] | inhibition at 1 h, 30 µM [11] [%] | MIC (Staphylococcus aureus [12]) [µg/mL] | MIC50 (Staphylococcus aureus [12]) [µg/mL] | MIC90 (Staphylococcus aureus [12]) [µg/mL] |
| --- | --- | --- | --- | --- | --- | --- | --- | --- | --- | --- | --- | --- | --- | --- | --- | --- | --- | --- | --- |
| CC(=O)NC[C@H]1CN(c2ccc(-c3ccc(/C=N/N4CCN(C(=O)c5ccccc5)CC4)cc3)c(F)c2)C(=O)O1 | 0.25 (≈ 0.46 µM) | 0.25 (≈ 0.46 µM) | 0.25 (≈ 0.46 µM) | 0.25 (≈ 0.46 µM) | 0.125 (≈ 0.23 µM) | – | – | – | – | – | – | – | – | – | – | – | – | – | – |
| CC(=O)NC[C@H]1CN(c2ccc(-c3ccc(/C=N/N4CCOCC4)cc3)c(F)c2)C(=O)O1 | 0.5 (≈ 1.14 µM) | 0.5 (≈ 1.14 µM) | 0.25 (≈ 0.568 µM) | 0.25 (≈ 0.568 µM) | 0.25 (≈ 0.568 µM) | – | – | – | – | – | – | – | – | – | – | – | – | – | – |
| CC(=O)NC[C@H]1CN(c2ccc(-c3ccc(/C=N/N4CCN(C(=O)c5ccncc5)CC4)cc3)c(F)c2)C(=O)O1 | 0.25 (≈ 0.459 µM) | 0.25 (≈ 0.459 µM) | 0.25 (≈ 0.459 µM) | 0.25 (≈ 0.459 µM) | 0.125 (≈ 0.23 µM) | – | – | – | – | – | – | – | – | – | – | – | – | – | – |
| CC(=O)NC[C@H]1CN(c2ccc(-c3ccc(/C=N/N4CCCCC4)cc3)c(F)c2)C(=O)O1 | 0.5 (≈ 1.14 µM) | 0.25 (≈ 0.57 µM) | 0.25 (≈ 0.57 µM) | 0.25 (≈ 0.57 µM) | 0.25 (≈ 0.57 µM) | – | – | – | – | – | – | – | – | – | – | – | – | – | – |
| CC(=O)NC[C@H]1CN(c2ccc(-c3ccc(/C=N/N4CCN(Cc5ccccc5)CC4)cc3)c(F)c2)C(=O)O1 | 0.125 (≈ 0.236 µM) | 0.125 (≈ 0.236 µM) | 0.125 (≈ 0.236 µM) | 0.125 (≈ 0.236 µM) | 0.125 (≈ 0.236 µM) | – | – | – | – | – | – | – | – | – | – | – | – | – | – |
| CC(=O)NC[C@H]1CN(c2ccc(-c3ccc(/C=N/N4CCN(C(=O)OC(C)(C)C)CC4)cc3)c(F)c2)C(=O)O1 | > 2 | > 2 | – | > 2 | > 2 | – | – | – | – | – | – | – | – | – | – | – | – | – | – |
| COc1ccc(C(=O)N2CCN(/N=C/c3ccc(-c4ccc(N5C[C@H](CNC(C)=O)OC5=O)cc4F)cc3)CC2)cc1 | 0.125 (≈ 0.218 µM) | 0.125 (≈ 0.218 µM) | 0.125 (≈ 0.218 µM) | 0.125 (≈ 0.218 µM) | 0.125 (≈ 0.218 µM) | – | – | – | – | – | – | – | – | – | – | – | – | – | – |
| CC(=O)NC[C@H]1CN(c2ccc(-c3ccc(/C=N/N4CCSCC4)cc3)c(F)c2)C(=O)O1 | 0.0675 (≈ 0.148 µM) | 0.0675 (≈ 0.148 µM) | 0.0675 (≈ 0.148 µM) | 0.0675 (≈ 0.148 µM) | 0.0675 (≈ 0.148 µM) | 0.0625 to 0.5 (≈ 0.137 to 1.1 µM) | 0.15 (≈ 0.329 µM) | 0.5 (≈ 1.1 µM) | 15 - 30 | 0.0625 to 0.25 (≈ 0.137 to 0.548 µM) | 0.125 (≈ 0.274 µM) | 0.5 (≈ 1.1 µM) | 15 - 30 | 0.125 (≈ 0.274 µM) | 0.25 (≈ 0.548 µM) | 81 | 0.0625 to 0.25 (≈ 0.137 to 0.548 µM) | 0.125 (≈ 0.274 µM) | 0.25 (≈ 0.548 µM) |
| CC(=O)NC[C@H]1CN(c2ccc(-c3ccc(/C=N/N4CCN(C(=O)c5ccc(F)cc5)CC4)cc3)c(F)c2)C(=O)O1 | 0.125 (≈ 0.223 µM) | 0.125 (≈ 0.223 µM) | 0.125 (≈ 0.223 µM) | 0.125 (≈ 0.223 µM) | 0.125 (≈ 0.223 µM) | 0.0625 to 0.5 (≈ 0.111 to 0.89 µM) | 0.25 (≈ 0.445 µM) | 0.5 (≈ 0.89 µM) | – | 0.0625 to 0.25 (≈ 0.111 to 0.445 µM) | 0.25 (≈ 0.445 µM) | 0.25 (≈ 0.445 µM) | – | 0.125 (≈ 0.223 µM) | 0.25 (≈ 0.445 µM) | 89 | 0.0625 to 0.25 (≈ 0.111 to 0.445 µM) | 0.25 (≈ 0.445 µM) | 0.25 (≈ 0.445 µM) |
| C#CCN1CCN(/N=C/c2ccc(-c3ccc(N4C[C@H](CNC(C)=O)OC4=O)cc3F)cc2)CC1 | 0.125 (≈ 0.262 µM) | 0.125 (≈ 0.262 µM) | 0.125 (≈ 0.262 µM) | 0.125 (≈ 0.262 µM) | 0.125 (≈ 0.262 µM) | – | – | – | – | – | – | – | – | – | – | – | – | – | – |
| CC(=O)NC[C@H]1CN(c2ccc(-c3ccc(/C=N/N4CCN(C(=O)c5cnccn5)CC4)cc3)c(F)c2)C(=O)O1 | 0.125 (≈ 0.229 µM) | 0.125 (≈ 0.229 µM) | 0.125 (≈ 0.229 µM) | 0.125 (≈ 0.229 µM) | 0.125 (≈ 0.229 µM) | – | – | – | – | – | – | – | – | – | – | – | – | – | – |
| CC(=O)NC[C@H]1CN(c2ccc(-c3ccc(/C=N/N4CCN(C(=O)c5ccccn5)CC4)cc3)c(F)c2)C(=O)O1 | 0.125 (≈ 0.23 µM) | 0.125 (≈ 0.23 µM) | 0.125 (≈ 0.23 µM) | 0.125 (≈ 0.23 µM) | 0.125 (≈ 0.23 µM) | – | – | – | – | – | – | – | – | – | – | – | – | – | – |
| CC(=O)NC[C@H]1CN(c2ccc(-c3ccc(/C=N/N4CCN(C(=O)CN)CC4)cc3)c(F)c2)C(=O)O1 | 0.5 (≈ 1.01 µM) | 0.125 (≈ 0.252 µM) | 0.25 (≈ 0.503 µM) | 0.5 (≈ 1.01 µM) | 0.25 (≈ 0.503 µM) | – | – | – | – | – | – | – | – | – | – | – | – | – | – |
| CC(=O)NC[C@H]1CN(c2ccc(-c3ccc(/C=N/N4CCN(C(C)=O)CC4)cc3)c(F)c2)C(=O)O1 | 0.5 (≈ 1.04 µM) | 0.25 (≈ 0.519 µM) | 0.25 (≈ 0.519 µM) | 0.25 (≈ 0.519 µM) | 0.125 (≈ 0.26 µM) | – | – | – | – | – | – | – | – | – | – | – | – | – | – |
| CC(=O)NC[C@H]1CN(c2ccc(-c3ccc(/C=N/N4CCN(C(=O)c5ccco5)CC4)cc3)c(F)c2)C(=O)O1 | 0.25 (≈ 0.469 µM) | 0.25 (≈ 0.469 µM) | 0.25 (≈ 0.469 µM) | 0.25 (≈ 0.469 µM) | 0.125 (≈ 0.234 µM) | – | – | – | – | – | – | – | – | – | – | – | – | – | – |
